Experiments:
[1] = target: T1, Ephrin type-B receptor 3 (Homo sapiens) (UniProt P54753); test: Inhibition of EPHB3 (unknown origin) at 1 uM relative to control
T1 sequence (whole entry): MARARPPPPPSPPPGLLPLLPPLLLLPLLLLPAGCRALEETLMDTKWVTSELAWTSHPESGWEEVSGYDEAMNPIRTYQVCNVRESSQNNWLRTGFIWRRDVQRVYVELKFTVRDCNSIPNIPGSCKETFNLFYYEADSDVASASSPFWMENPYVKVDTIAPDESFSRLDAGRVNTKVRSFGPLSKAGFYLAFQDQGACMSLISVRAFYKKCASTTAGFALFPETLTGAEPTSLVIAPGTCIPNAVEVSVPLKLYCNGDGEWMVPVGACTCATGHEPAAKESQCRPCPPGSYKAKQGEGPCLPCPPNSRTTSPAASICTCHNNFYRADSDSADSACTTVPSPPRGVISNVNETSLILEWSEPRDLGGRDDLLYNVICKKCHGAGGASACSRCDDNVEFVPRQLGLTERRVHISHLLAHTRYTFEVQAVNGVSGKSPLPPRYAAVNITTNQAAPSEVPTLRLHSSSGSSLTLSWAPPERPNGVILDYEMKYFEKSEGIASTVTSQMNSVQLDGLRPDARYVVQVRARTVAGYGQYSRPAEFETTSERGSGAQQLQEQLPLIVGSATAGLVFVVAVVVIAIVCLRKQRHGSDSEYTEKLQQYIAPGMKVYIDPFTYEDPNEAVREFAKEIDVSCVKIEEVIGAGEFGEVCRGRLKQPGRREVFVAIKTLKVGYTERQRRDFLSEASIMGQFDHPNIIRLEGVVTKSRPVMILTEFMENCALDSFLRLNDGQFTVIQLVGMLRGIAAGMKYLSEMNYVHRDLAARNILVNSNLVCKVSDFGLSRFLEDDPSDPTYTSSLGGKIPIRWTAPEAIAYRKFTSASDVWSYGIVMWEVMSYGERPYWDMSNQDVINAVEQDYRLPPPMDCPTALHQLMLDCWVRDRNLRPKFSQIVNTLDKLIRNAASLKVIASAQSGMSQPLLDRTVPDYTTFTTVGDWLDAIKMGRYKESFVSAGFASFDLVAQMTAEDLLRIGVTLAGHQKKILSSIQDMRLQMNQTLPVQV
Procedure, shortened: (§1)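 Single-point screen of each compound against a panel of 59 protein kinases, at 1 or 10 μM. The panel data are also summarised as a rescaled geometric mean selectivity score.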

[2] = target: Phosphorylase kinase (Homo sapiens) (UniProt P15735+P46020+P46019+Q93100+Q16816); test: Inhibition of PHK (unknown origin) at 1 uM relative to control; type: protein-complex assay
Procedure, shortened: (§2)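 Single-concentration screen of each compound against a 59-protein-kinase panel, run at 10 µM or 1 µM. Activity relative to control is shown as a heat map across the panel.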

[3] = target: Casein kinase I (Homo sapiens) (UniProt Q9HCP0+P78368+P48730+P49674+P48729); test: Inhibition of CK1 (unknown origin) at 1 uM relative to control; type: protein assay; procedure, shortened: as §1
[4] = target: Serine/threonine-protein kinase PAK 4 (Homo sapiens) (UniProt O96013); test: Inhibition of PAK4 (unknown origin) at 1 uM relative to control; procedure, shortened: as §2
[5] = target: Serine/threonine-protein kinase Chk2 (Homo sapiens) (UniProt O96017); test: Inhibition of CHK2 (unknown origin) at 1 uM relative to control; procedure, shortened: as §1
[6] = target: Serine/threonine-protein kinase Nek6 (Homo sapiens) (UniProt Q9HC98); test: Inhibition of NEK6 (unknown origin) at 1 uM relative to control; procedure, shortened: as §2
[7] = target: T2, Eukaryotic elongation factor 2 kinase (Homo sapiens) (UniProt O00418); test: Inhibition of EF2K (unknown origin) at 1 uM relative to control; procedure, shortened: as §1
T2 sequence (whole entry): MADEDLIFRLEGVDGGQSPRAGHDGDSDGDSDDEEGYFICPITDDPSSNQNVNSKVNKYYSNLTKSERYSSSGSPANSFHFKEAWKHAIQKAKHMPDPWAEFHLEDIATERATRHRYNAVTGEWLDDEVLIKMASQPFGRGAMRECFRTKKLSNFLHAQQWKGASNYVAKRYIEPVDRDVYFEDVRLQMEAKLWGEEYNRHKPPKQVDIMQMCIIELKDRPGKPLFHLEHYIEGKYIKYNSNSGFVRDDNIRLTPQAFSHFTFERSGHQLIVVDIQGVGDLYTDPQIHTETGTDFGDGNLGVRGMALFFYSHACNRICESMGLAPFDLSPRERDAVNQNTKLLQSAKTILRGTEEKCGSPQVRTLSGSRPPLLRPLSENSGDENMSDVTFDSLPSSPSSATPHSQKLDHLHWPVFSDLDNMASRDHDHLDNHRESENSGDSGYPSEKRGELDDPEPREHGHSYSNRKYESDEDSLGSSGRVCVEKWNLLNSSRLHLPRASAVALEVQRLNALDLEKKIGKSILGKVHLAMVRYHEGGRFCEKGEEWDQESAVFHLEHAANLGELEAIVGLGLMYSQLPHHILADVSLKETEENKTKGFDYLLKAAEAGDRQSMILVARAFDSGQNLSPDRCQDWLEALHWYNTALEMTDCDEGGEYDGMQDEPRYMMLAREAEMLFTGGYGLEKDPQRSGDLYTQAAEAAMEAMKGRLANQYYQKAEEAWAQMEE

[8] = target: T3, Serine/threonine-protein kinase Nek2 (Homo sapiens) (UniProt P51955); test: Inhibition of NEK2a (unknown origin) at 1 uM relative to control; procedure, shortened: as §2
T3 sequence (whole entry): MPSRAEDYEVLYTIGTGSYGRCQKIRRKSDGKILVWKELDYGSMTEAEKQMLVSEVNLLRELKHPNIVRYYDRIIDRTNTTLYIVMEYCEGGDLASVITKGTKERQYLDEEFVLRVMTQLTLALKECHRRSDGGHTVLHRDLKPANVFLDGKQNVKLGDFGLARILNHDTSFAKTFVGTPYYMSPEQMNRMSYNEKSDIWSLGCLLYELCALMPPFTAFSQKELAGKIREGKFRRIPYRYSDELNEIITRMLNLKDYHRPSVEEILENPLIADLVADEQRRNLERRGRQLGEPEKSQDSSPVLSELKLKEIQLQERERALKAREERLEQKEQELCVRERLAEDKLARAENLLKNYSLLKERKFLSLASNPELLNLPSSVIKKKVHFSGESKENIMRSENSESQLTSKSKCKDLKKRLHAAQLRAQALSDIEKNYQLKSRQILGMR

[9] = target: Maternal embryonic leucine zipper kinase (Homo sapiens) (UniProt Q14680); test: Inhibition of MELK (unknown origin) at 1 uM relative to control; procedure, shortened: as §2
[10] = target: 3-phosphoinositide-dependent protein kinase 1 (Homo sapiens) (UniProt O15530); test: Inhibition of PDK1 (unknown origin) at 1 uM relative to control
[11] = target: Tyrosine-protein kinase BTK (Homo sapiens) (UniProt Q06187); test: Inhibition of BTK (unknown origin) at 1 uM relative to control; procedure, shortened: as §1
Chain of Tyrosine-protein kinase BTK (Homo sapiens) (Q06187 whole entry): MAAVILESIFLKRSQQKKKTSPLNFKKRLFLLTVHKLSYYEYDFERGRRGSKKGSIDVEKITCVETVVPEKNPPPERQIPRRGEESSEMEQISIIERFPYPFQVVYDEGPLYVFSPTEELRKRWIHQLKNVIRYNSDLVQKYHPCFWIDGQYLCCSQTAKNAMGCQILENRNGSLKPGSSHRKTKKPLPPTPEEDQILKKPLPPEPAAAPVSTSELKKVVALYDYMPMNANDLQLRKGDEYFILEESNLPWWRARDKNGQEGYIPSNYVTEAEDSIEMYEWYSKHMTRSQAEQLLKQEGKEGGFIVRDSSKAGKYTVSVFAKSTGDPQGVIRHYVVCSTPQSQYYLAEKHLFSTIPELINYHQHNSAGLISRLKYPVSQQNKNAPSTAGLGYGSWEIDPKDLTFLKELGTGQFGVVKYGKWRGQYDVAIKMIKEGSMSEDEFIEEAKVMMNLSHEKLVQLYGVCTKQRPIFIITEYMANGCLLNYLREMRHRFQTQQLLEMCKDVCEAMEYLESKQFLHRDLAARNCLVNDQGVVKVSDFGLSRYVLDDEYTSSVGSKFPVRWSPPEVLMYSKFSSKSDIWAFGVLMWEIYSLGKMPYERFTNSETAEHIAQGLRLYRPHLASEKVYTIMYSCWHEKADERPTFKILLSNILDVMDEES

Chain of 3-phosphoinositide-dependent protein kinase 1 (Homo sapiens) (O15530 whole entry, looked up): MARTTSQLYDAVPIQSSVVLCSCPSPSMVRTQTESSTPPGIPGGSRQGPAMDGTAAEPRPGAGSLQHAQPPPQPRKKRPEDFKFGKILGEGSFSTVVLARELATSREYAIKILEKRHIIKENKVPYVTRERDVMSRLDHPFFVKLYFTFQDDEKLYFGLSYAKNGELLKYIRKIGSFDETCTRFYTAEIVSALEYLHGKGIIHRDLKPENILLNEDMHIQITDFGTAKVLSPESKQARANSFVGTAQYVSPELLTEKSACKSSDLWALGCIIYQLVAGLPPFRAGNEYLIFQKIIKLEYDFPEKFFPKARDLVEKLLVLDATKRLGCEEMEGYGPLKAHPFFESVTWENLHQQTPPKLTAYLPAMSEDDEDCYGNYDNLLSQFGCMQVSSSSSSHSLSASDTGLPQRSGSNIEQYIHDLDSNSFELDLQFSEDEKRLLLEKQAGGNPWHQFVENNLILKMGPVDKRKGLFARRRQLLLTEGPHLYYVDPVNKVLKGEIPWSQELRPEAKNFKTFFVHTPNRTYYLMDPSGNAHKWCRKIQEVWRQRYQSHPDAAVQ
Chain of Serine/threonine-protein kinase PAK 4 (Homo sapiens) (O96013 whole entry, looked up): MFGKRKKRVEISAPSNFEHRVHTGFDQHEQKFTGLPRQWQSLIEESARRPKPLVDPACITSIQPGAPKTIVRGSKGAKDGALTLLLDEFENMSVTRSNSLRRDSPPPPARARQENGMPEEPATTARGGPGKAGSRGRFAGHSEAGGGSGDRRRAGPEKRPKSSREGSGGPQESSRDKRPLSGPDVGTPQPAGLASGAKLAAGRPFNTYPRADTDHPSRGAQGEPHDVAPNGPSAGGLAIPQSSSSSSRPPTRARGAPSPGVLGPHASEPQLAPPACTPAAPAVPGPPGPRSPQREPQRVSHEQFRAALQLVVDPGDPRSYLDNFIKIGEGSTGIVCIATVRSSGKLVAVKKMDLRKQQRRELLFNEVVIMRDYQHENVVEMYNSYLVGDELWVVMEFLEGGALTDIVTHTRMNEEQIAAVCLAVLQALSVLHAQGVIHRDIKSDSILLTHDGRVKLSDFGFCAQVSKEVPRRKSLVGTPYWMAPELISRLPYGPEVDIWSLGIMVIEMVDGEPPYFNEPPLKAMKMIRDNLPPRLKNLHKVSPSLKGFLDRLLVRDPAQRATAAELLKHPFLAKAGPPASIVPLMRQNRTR
Chain of Serine/threonine-protein kinase Chk2 (Homo sapiens) (O96017 whole entry): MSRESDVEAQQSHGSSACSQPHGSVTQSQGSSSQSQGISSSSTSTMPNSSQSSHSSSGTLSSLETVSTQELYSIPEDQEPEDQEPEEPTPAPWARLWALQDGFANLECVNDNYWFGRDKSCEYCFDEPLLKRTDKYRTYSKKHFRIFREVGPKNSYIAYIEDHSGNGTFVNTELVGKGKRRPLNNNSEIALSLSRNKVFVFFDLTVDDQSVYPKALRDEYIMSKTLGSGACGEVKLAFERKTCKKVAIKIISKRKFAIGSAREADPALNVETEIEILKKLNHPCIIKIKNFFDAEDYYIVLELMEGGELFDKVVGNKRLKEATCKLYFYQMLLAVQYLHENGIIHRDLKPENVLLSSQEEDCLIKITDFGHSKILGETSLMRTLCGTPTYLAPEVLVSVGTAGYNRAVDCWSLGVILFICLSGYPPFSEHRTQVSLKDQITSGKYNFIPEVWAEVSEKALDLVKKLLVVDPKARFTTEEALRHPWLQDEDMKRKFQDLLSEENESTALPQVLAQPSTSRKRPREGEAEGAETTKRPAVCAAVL
Chain of Maternal embryonic leucine zipper kinase (Homo sapiens) (Q14680 whole entry, looked up): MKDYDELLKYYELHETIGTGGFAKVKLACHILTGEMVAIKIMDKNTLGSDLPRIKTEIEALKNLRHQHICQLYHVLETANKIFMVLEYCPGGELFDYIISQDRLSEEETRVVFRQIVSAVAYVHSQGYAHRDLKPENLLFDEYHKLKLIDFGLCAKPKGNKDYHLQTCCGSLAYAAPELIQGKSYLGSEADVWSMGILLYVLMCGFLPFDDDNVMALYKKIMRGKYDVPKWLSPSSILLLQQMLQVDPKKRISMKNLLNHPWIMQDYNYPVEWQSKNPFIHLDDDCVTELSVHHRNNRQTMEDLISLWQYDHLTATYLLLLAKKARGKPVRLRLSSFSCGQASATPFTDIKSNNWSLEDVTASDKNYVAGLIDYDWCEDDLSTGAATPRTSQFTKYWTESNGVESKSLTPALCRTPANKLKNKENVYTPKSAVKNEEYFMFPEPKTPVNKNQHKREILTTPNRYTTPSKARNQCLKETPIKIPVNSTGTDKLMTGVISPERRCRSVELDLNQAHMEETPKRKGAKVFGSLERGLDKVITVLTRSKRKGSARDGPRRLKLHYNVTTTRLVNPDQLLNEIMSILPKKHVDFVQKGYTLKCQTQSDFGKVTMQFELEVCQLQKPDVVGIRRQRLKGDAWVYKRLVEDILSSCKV
Chain of Serine/threonine-protein kinase Nek6 (Homo sapiens) (Q9HC98 whole entry): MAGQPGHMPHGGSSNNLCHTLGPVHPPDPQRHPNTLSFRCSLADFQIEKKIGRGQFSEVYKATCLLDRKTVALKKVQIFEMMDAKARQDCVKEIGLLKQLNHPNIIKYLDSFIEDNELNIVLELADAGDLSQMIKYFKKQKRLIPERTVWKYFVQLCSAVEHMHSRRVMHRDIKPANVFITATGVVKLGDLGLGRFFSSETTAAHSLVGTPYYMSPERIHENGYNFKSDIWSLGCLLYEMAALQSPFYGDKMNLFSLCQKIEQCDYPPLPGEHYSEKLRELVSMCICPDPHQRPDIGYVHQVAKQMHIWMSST

| SMILES | inhibition [1] | inhibition [2] | inhibition [3] | inhibition [4] | inhibition [5] | inhibition [6] | inhibition [7] | inhibition [8] | inhibition [9] | inhibition [10] | inhibition [11] |
| --- | --- | --- | --- | --- | --- | --- | --- | --- | --- | --- | --- |
| CC(C)n1cc(-c2n[nH]c3ccnc(OC4CCOCC4)c23)cn1 | 0% | 41% | 0% | 46% | 29% | 0% | 0% | 8% | 84% | 5% | 39% |
| c1cc(-c2n[nH]c3ccnc(OC4CCOCC4)c23)cc(N2CCOCC2)n1 | 0% | 15% | 0% | 0% | 0% | 0% | 9% | 0% | 79% | 0% | 51% |

— ChEMBL document CHEMBL4330096, “Discovery of potent and selective 5-azaindazole inhibitors of leucine-rich repeat kinase 2 (LRRK2) - Part 1” (Bioorg Med Chem Lett, 2019)
